A short description of data set [1]: Immunosuppressive activity in human RPMI1788 cells cocultured with human PBMC assessed as inhibition of [3H]thymidine incorporation incubated for 6 days prior to [3H]thymidine addition measured after 18 hrs by liquid scintillation counting. It counts as functional, cell-based. As to conditions: RPMI-1788. In outline: (§1)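 Effector PBMCs from heparinized healthy-donor blood were isolated over Lymphoprep and held at 1.2 × 10⁶ cells/mL in RPMI-1640 with 10% heat-inactivated FCS. Mitomycin-treated stimulator cells were at 0.45 × 10⁶ cells/mL. Cells were mixed with diluted compound and cultured at 37 °C, 5% CO₂. (methyl-³H)thymidine was added for the final 18 h, and filter-harvested cpm were counted by scintillation. Compounds were screened at one concentration, then dose-response IC₅₀ was determined. Values are means of two independent experiments.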

Data set [2] is described as follows: Immunosuppressive activity in human RPMI1788 cells cocultured with human PBMC assessed as inhibition of [3H]thymidine incorporation at 10 uM incubated for 6 days prior to [3H]thymidine addition measured after 18 hrs by liquid scintillation counting. Particulars: RPMI-1788. The data set is classed as functional. The procedure, abridged:
as §1

Data set [3] is described as follows: Growth inhibition of human Jurkat T cells at 10 uM after 48 hrs by WST1 assay. It counts as cell-based. The procedure, abridged:
(§2)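 Jurkat T cells were seeded at 5.10⁴ cells per well and exposed to serial compound dilutions for 48 h at 37 °C and 5% CO₂. Part of the medium was removed, WST-1 tetrazolium salt was added, and cells were incubated further. Absorbance was read at 450 nm. Results are % cytotoxicity at each concentration, with CC₅₀ calculated.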

Data set [4] can be described thus: Cytotoxicity against human Jurkat T cells after 48 hrs by WST1 assay. It counts as cell-based. In outline:
as §2

SMILES strings stand for the structures.

Turning to `COc1ccc(-c2nc(SCc3ccccc3)nc(N3CCC(Cc4ccccc4)CC3)c2C#N)cc1`, the IC50 in data set [1] was more than 10 µM. Further, the inhibition at 10 µM in data set [2] came to 31%.
The matching figures for `N#Cc1c(OCc2ccccc2)nc(SCc2ccccc2)nc1-c1ccc(Cl)cc1`: more than 10 µM and 22%.
As for `CCCn1c(SCc2ccccc2)nc(-c2cccc(Cl)c2)c(C#N)c1=O`, the IC50 in data set [1] is more than 10 µM. The inhibition at 10 µM in data set [2] was determined as 9%.
The compound `N#Cc1c(-c2ccc(Cl)cc2)nc(SCc2ccccc2)nc1N1CCOCC1` had an inhibition at 48 h, 10 µM in data set [3] of 5%. Further, the CC50 at 48 h in data set [4] was more than 10 µM. Besides, the IC50 in data set [1] stood at 8.3 µM. Also, in data set [2], the inhibition at 10 µM turned out to be 63%.
As for `COc1nc(Nc2ccc(Cl)cc2)nc(-c2ccc(Cl)cc2)c1C#N`, the IC50 in data set [1] is more than 10 µM. The inhibition at 10 µM in data set [2] was 0%.
Consider `COc1ccc(-c2nc(SCc3ccccc3)nc(NCc3cccs3)c2C#N)cc1`, for which, in data set [3], the inhibition at 48 h, 10 µM stood at 13%. In data set [4], this compound gave a CC50 at 48 h of more than 10 µM. Besides, in data set [1], the IC50 turned out to be 5 µM. Also, in data set [2], the inhibition at 10 µM was 65%.
On to `CCOc1nc(SCc2ccccc2)nc(-c2ccc(OC)cc2)c1C#N`, for which the IC50 in data set [1] was more than 10 µM. Besides, in data set [2], the inhibition at 10 µM stood at 46%.
The matching figures for `N#Cc1c(-c2ccc(Cl)cc2)nc(Nc2ccccc2)[nH]c1=O`: more than 10 µM and 8%.
In data set [3], `COc1ccc(-c2nc(SCc3ccccc3)nc(NCc3ccccc3)c2C#N)cc1` yielded an inhibition at 48 h, 10 µM of 5%. In data set [4], this compound had a CC50 at 48 h of more than 10 µM. In addition, in data set [1], the IC50 worked out at 2.5 µM. Further, in data set [2], the inhibition at 10 µM is 73%.
The matching figures for `CCCCCCSc1nc(-c2ccc(OC)cc2)c(C#N)c(N2CCOCC2)n1`: 13%, more than 10 µM, 5.3 µM and 69%.
As for `CCOc1nc(Nc2ccc(Cl)cc2)nc(-c2ccccc2)c1C#N`, the IC50 in data set [1] was more than 10 µM. For the same compound, the inhibition at 10 µM in data set [2] turned out to be 38%.
On the same counts, the results for `Cn1c(SCc2ccccc2)nc(-c2cccc(Cl)c2)c(C#N)c1=O` are more than 10 µM and 7%.
The matching figures for `Cc1ccc(Nc2nc(-c3ccc(Cl)cc3)c(C#N)c(N3CCCCC3)n2)cc1`: more than 10 µM and 0%.
The matching figures for `COc1nc(SCc2ccccc2)nc(-c2ccc(Cl)cc2)c1C#N`: more than 10 µM and 10%.
As to `N#Cc1c(-c2ccccc2)nc(Nc2ccc(Cl)cc2)[nH]c1=O`, the IC50 in data set [1] is more than 10 µM. In addition, the inhibition at 10 µM in data set [2] was 0%.
On to `CCOc1nc(SCc2ccccc2)nc(-c2cccc(Cl)c2)c1C#N`, for which, in data set [1], the IC50 was more than 10 µM. The inhibition at 10 µM in data set [2] is 10%.
Regarding `N#Cc1c(-c2cccc(Cl)c2)nc(SCc2ccccc2)nc1N1CCOCC1`, the inhibition at 48 h, 10 µM in data set [3] was determined as 15%. Further, in data set [4], the CC50 at 48 h was more than 10 µM. Moreover, the IC50 in data set [1] is 5.5 µM. For the same compound, the inhibition at 10 µM in data set [2] came to 80%.
Consider `CC(C)Nc1nc(Nc2ccc(Cl)cc2)nc(-c2ccccc2)c1C#N`, for which the IC50 in data set [1] was determined as 5.7 µM. Besides, the inhibition at 10 µM in data set [2] is 72%.
As for `Cc1ccc(Nc2nc(-c3ccc(Cl)cc3)c(C#N)c(=O)[nH]2)cc1`, the IC50 in data set [1] is more than 10 µM. Further, the inhibition at 10 µM in data set [2] worked out at 20%.
On to `N#Cc1c(NC2CCCCC2)nc(SCc2ccccc2)nc1-c1ccc(Cl)cc1`, for which the inhibition at 48 h, 10 µM in data set [3] came to 0%. This compound showed a CC50 at 48 h in data set [4] of more than 10 µM. In addition, the IC50 in data set [1] came out at 6.4 µM. The inhibition at 10 µM in data set [2] worked out at 56%.
Take `N#Cc1c(-c2ccc(Cl)cc2)nc(Nc2ccc(Cl)cc2)nc1N1CCCCC1`: the IC50 in data set [1] is more than 10 µM. In addition, the inhibition at 10 µM in data set [2] stood at 15%.
On the same counts, the results for `CCc1cccc(Nc2nc(-c3ccc(Cl)cc3)c(C#N)c(=O)[nH]2)c1` are more than 10 µM and 33%.
On the same counts, the results for `N#Cc1c(-c2ccc(Cl)cc2)nc(Nc2cccc(F)c2)[nH]c1=O` are more than 10 µM and 0%.
On the same counts, the results for `N#Cc1c(-c2ccc(Cl)cc2)nc(SCc2ccccc2)n(Cc2ccccc2)c1=O` are more than 10 µM and 14%.
On to `Cc1ccc(Nc2nc(-c3ccccc3)c(C#N)c(N3CCCCC3)n2)cc1`, for which the inhibition at 48 h, 10 µM in data set [3] was 10%. The CC50 at 48 h in data set [4] is more than 10 µM. Further, in data set [1], the IC50 was 4.3 µM. Moreover, the inhibition at 10 µM in data set [2] was 88%.
On the same counts, the results for `COc1ccc(-c2nc(SC)nc(N3CCOCC3)c2C#N)cc1` are 6%, more than 10 µM, 4.9 µM and 80%.
`C=CCSc1nc(-c2ccc(OC)cc2)c(C#N)c(N2CCOCC2)n1` displayed an inhibition at 48 h, 10 µM in data set [3] of 5%. This compound showed a CC50 at 48 h in data set [4] of more than 10 µM. Also, the IC50 in data set [1] was found to be 3.4 µM. In addition, the inhibition at 10 µM in data set [2] stood at 82%.
On the same counts, the results for `N#Cc1c(-c2ccc(Cl)cc2)nc(SCc2ccccc2)nc1N1CCC(C(N)=O)CC1` are 19%, more than 10 µM, 6.4 µM and 57%.
Take `CCOc1nc(SCc2ccccc2)nc(-c2ccc(Cl)cc2)c1C#N`: in data set [1], the IC50 was more than 10 µM. Besides, the inhibition at 10 µM in data set [2] turned out to be 13%.
Turning to `CCCCSc1nc(-c2ccc(OC)cc2)c(C#N)c(N2CCOCC2)n1`, the inhibition at 48 h, 10 µM in data set [3] was 13%. Also, the CC50 at 48 h in data set [4] was more than 10 µM. The IC50 in data set [1] is 2.3 µM. In data set [2], the inhibition at 10 µM was 67%.
Consider `CCOc1nc(Nc2ccc(Cl)cc2)nc(-c2ccc(Cl)cc2)c1C#N`, for which, in data set [1], the IC50 was more than 10 µM. Besides, the inhibition at 10 µM in data set [2] turned out to be 0%.
For the compound `COc1ccc(-c2nc(SCCc3ccccc3)nc(N3CCOCC3)c2C#N)cc1`, the inhibition at 48 h, 10 µM in data set [3] was found to be 9%. Also, in data set [4], the CC50 at 48 h was more than 10 µM. For the same compound, the IC50 in data set [1] was found to be 3.9 µM. Also, the inhibition at 10 µM in data set [2] is 62%.
As for `N#Cc1c(-c2cccc(Cl)c2)nc(Nc2ccc(Cl)cc2)[nH]c1=O`, in data set [1], the IC50 was more than 10 µM. The inhibition at 10 µM in data set [2] was determined as 14%.
The matching figures for `COc1ccc(-c2nc(SCc3ccccc3)nc(N3CCSCC3)c2C#N)cc1`: more than 10 µM and 13%.
On to `COc1ccc(-c2nc(SCc3ccccc3)nc(N3CCC(C(N)=O)CC3)c2C#N)cc1`, for which the inhibition at 48 h, 10 µM in data set [3] turned out to be 12%. Moreover, in data set [4], the CC50 at 48 h was more than 10 µM. Also, the IC50 in data set [1] is 4.9 µM. In addition, the inhibition at 10 µM in data set [2] stood at 73%.
`COc1ccc(-c2nc(SCc3ccccc3)nc(NCCc3ccccc3)c2C#N)cc1`: the IC50 in data set [1] is more than 10 µM. Also, in data set [2], the inhibition at 10 µM was found to be 11%.
The matching figures for `CCn1c(SCc2ccccc2)nc(-c2ccc(Cl)cc2)c(C#N)c1=O`: more than 10 µM and 5%.
Consider `COc1ccc(-c2nc(SCc3ccc(Br)cc3)nc(N3CCOCC3)c2C#N)cc1`, for which, in data set [1], the IC50 is more than 10 µM. Further, the inhibition at 10 µM in data set [2] stood at 36%.
The matching figures for `N#Cc1c(-c2ccc(Cl)cc2)nc(SCc2ccccc2)nc1N1CCC(Cc2ccccc2)CC1`: more than 10 µM and 17%.
On the same counts, the results for `N#Cc1c(-c2ccc(Cl)cc2)nc(Nc2ccc(Cl)cc2)nc1N1CCOCC1` are more than 10 µM and 45%.
The matching figures for `Cc1ccc(Nc2nc(-c3ccccc3)c(C#N)c(=O)[nH]2)cc1`: more than 10 µM and 11%.
Regarding `CCCOc1nc(Nc2ccc(Cl)cc2)nc(-c2ccccc2)c1C#N`, in data set [1], the IC50 is more than 10 µM. Further, the inhibition at 10 µM in data set [2] amounted to 44%.
The matching figures for `CCn1c(SCc2ccccc2)nc(-c2ccc(OC)cc2)c(C#N)c1=O`: more than 10 µM and 12%.
On the same counts, the results for `COc1ccc(-c2nc(SCc3ccccc3)nc(N3CCC(C)CC3)c2C#N)cc1` are more than 10 µM and 35%.
The matching figures for `N#Cc1c(OCc2ccccc2)nc(Nc2ccc(Cl)cc2)nc1-c1ccc(Cl)cc1`: more than 10 µM and 26%.
Consider `N#Cc1c(NC2CCCCC2)nc(Nc2ccc(Cl)cc2)nc1-c1ccc(Cl)cc1`, for which the IC50 in data set [1] was more than 10 µM. Moreover, the inhibition at 10 µM in data set [2] was found to be 1%.
Turning to `N#Cc1c(-c2ccc(Cl)cc2)nc(SCc2ccccc2)nc1N1CCCC(C(N)=O)C1` (centres undefined), in data set [1], the IC50 was more than 10 µM. Moreover, the inhibition at 10 µM in data set [2] is 64%.
As for `COc1ccc(-c2nc(Nc3ccc(Cl)cc3)[nH]c(=O)c2C#N)cc1`, in data set [1], the IC50 was more than 10 µM. Further, the inhibition at 10 µM in data set [2] turned out to be 0%.
On the same counts, the results for `COc1ccc(-c2nc(SCc3ccccc3)n(C)c(=O)c2C#N)cc1` are more than 10 µM and 5%.
On the same counts, the results for `N#Cc1c(-c2ccc(Cl)cc2)nc(Nc2ccc(Cl)cc2)[nH]c1=O` are more than 10 µM and 18%.
`Cn1c(SCc2ccccc2)nc(-c2ccc(Cl)cc2)c(C#N)c1=O`: in data set [1], the IC50 is more than 10 µM. Besides, in data set [2], the inhibition at 10 µM was found to be 0%.
On the same counts, the results for `CC(C)Nc1nc(Nc2ccc(Cl)cc2)nc(-c2ccc(Cl)cc2)c1C#N` are more than 10 µM and 0%.
On the same counts, the results for `COc1ccc(-c2nc(SCc3ccccc3)nc(N3CCC(c4ccccc4)CC3)c2C#N)cc1` are more than 10 µM and 31%.
The matching figures for `CC(C)Nc1nc(SCc2ccccc2)nc(-c2ccc(Cl)cc2)c1C#N`: more than 10 µM and 48%.

The values above are taken from ChEMBL document CHEMBL2331363, “Synthesis of a 2,4,6-trisubstituted 5-cyano-pyrimidine library and evaluation of its immunosuppressive activity in a Mixed Lymphocyte Reaction assay” (Bioorg Med Chem, 2013).
